Experimental data taken from BindingDB's records for doi:10.1021/acs.jmedchem.9b01336 (University of Naples Federico II, 2020).
pIC50: −log10 of the molar value.

What was measured:
[1] = target: T1, Proto-oncogene tyrosine-protein kinase receptor Ret (Homo sapiens, UniProt P07949); test: Inhibition of CCDC6/RET in human TPC1 cells assessed as reduction in cell proliferation supplemented with fresh medium containing compound for every 2 to 3 days and measured during compound dosing
Target sequence in this assay (P07949 whole entry, looked up, canonical isoform): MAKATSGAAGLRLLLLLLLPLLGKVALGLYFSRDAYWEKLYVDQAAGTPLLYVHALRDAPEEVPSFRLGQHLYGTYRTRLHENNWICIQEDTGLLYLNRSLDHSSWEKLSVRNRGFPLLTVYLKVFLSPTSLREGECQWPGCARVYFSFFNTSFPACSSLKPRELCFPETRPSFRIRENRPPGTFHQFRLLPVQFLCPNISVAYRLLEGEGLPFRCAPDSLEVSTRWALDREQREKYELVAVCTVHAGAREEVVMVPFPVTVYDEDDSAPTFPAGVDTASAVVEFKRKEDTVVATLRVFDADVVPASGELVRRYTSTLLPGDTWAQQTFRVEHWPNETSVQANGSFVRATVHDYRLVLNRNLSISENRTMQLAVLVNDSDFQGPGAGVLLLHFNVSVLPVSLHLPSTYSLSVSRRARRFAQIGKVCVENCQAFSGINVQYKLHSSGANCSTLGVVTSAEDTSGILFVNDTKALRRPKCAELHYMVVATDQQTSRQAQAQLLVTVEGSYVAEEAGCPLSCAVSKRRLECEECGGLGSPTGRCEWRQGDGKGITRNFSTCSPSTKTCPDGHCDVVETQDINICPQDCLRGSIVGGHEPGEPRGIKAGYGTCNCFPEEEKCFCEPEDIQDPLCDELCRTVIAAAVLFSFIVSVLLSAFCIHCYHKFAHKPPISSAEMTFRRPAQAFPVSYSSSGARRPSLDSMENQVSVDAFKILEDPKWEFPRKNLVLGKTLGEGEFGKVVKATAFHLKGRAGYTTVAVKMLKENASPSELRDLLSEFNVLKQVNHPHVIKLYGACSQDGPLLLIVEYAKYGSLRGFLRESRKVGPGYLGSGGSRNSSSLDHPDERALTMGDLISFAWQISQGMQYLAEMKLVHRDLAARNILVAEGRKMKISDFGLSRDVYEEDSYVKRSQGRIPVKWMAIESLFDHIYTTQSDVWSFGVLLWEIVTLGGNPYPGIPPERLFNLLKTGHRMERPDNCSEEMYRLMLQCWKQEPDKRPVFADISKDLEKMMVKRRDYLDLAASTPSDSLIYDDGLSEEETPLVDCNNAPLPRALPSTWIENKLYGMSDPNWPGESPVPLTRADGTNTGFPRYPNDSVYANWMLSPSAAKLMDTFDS

[2] = target: T1, Proto-oncogene tyrosine-protein kinase receptor Ret; test: Inhibition of RET isoform 9 M918T mutant in human MZ-CRC-1 cells assessed as reduction in cell proliferation supplemented with fresh medium containing compound for every 2 to 3 days and measured during compound dosing
Summary of the method: (§1)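 TT (200000/well) or MZ-CRC-1 (100000/well) seeded in 10% FCS; drug or vehicle from next day, refreshed every 2–3 days; counted every 2–3 days; IC50 by curve fitting of last-day growth.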
Target sequence in this assay (P07949 29-1114 M918T limits assumed): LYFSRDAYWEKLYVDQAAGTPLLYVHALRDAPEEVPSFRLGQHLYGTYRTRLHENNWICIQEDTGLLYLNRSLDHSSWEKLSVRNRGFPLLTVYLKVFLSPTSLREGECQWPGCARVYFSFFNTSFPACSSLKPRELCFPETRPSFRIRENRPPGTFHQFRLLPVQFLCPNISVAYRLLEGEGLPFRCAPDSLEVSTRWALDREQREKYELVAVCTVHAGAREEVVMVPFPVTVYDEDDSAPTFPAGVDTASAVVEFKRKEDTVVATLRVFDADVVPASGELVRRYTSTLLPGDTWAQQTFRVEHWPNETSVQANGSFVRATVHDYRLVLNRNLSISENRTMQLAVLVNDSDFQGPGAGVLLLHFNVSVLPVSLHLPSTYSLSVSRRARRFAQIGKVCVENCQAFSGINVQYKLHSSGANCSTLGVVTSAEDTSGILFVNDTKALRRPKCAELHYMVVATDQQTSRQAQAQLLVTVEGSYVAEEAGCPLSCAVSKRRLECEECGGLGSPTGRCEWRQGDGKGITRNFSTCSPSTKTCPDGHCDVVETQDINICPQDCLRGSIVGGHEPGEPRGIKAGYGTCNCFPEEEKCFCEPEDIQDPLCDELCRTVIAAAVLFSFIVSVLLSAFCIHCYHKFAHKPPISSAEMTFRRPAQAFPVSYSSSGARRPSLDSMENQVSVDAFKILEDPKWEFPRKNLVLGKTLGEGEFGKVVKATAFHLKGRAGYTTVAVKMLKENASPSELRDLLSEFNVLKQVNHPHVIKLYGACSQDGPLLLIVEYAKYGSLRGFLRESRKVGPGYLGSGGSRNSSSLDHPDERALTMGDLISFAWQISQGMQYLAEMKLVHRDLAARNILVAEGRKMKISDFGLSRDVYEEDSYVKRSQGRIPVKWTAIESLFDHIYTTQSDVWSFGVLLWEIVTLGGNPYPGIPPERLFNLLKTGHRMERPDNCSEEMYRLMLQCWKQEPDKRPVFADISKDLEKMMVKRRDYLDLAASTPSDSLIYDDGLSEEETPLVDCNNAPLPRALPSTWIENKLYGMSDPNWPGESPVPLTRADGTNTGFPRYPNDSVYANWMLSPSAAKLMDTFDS

[3] = Inhibition of RET isoform 15 C634R mutant (unknown origin) expressed in mouse BAF3 cells assessed as reduction in cell proliferation supplemented with fresh medium containing compound for every 2 to 3 days and measured daily
[4] = Inhibition of RET isoform 9 C634Y mutant (unknown origin) expressed in mouse NIH/3T3 cells assessed as reduction in cell proliferation supplemented with fresh medium containing compound for every 2 to 3 days measured at 2 days interval during compound dosing
[5] = target: T1, Proto-oncogene tyrosine-protein kinase receptor Ret; test: Inhibition of CCDC6/RET in human LC2/ad cells assessed as reduction in cell proliferation supplemented with fresh medium containing compound for every 2 to 3 days and measured during compound dosing
Target sequence in this assay (P07949 whole entry, looked up, canonical isoform): as the sequence (P07949 whole entry, looked up, canonical isoform) above

[6] = target: T1, Proto-oncogene tyrosine-protein kinase receptor Ret; test: Inhibition of RET isoform 9 C634W mutant in human TT cells assessed as reduction in cell proliferation supplemented with fresh medium containing compound for every 2 to 3 days and measured during compound dosing
Summary of the method: as §1
Target sequence in this assay (P07949 29-1114 C634W limits assumed): as the sequence (P07949 29-1114 M918T limits assumed) above, with C606W, T890M counted along it

[7] = Inhibition of RET isoform 15 M918T mutant (unknown origin) expressed in mouse BAF3 cells assessed as reduction in cell proliferation supplemented with fresh medium containing compound for every 2 to 3 days and measured daily

pIC50 [1]: 9.17 | pIC50 [2]: 9.17 | pIC50 [3]: 8.77 | pIC50 [4]: 8.38 | pIC50 [5]: 9.17 | pIC50 [6]: 9.17 | pIC50 [7]: 8.80
SMILES: CC(C)(C)c1cc(NC(=O)Cc2ccc(-n3cnc4cc(-c5ccc(S(C)(=O)=O)cc5)ccc43)cc2)no1
